In ChEMBL document CHEMBL1212873, “Inactivation of protein tyrosine phosphatases by oltipraz and other cancer chemopreventive 1,2-dithiole-3-thiones” (Bioorg Med Chem, 2010):
Calls of active or inactive are those of the source. The rule behind the calls is not given here.

How the values were obtained:
[1] = biological target: T1, Tyrosine-protein phosphatase non-receptor type 1 (Homo sapiens) (UniProt P18031); experiment: Competitive inhibition of human PTP1B catalytic subunit assessed as enzyme inactivation at 25 uM after 15 mins by spectrophotometry
T1 sequence (whole entry): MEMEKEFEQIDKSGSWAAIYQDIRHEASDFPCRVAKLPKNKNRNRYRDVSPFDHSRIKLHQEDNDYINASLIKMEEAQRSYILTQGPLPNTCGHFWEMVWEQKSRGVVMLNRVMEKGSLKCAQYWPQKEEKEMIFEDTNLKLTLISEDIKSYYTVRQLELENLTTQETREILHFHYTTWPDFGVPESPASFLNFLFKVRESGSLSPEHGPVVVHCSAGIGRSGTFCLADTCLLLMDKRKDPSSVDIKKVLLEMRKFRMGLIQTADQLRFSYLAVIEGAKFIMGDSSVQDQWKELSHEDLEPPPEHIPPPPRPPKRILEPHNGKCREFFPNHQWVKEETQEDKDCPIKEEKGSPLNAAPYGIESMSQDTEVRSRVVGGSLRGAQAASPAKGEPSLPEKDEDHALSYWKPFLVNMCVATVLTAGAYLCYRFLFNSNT
Method in brief: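 Thiol-free PTP1B (12.5 nM final) with compound at 25 µM and 20 mM pNPP in 50 mM Tris, 50 mM bis-Tris, 100 mM sodium acetate, 10 mM DETAPAC, 1% DMF, pH 7.2, 23 °C. Activity loss followed at 410 nm; apparent inactivation rate from first-order fit of progress curves; mean of three experiments.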

[2] = biological target: T2, Tyrosine-protein phosphatase non-receptor type 11 (Homo sapiens) (UniProt Q06124); experiment: Irreversible inhibition of SHP2 at 10 to 50 uM in presence of 100 mM dithiothreitol
T2 sequence (whole entry): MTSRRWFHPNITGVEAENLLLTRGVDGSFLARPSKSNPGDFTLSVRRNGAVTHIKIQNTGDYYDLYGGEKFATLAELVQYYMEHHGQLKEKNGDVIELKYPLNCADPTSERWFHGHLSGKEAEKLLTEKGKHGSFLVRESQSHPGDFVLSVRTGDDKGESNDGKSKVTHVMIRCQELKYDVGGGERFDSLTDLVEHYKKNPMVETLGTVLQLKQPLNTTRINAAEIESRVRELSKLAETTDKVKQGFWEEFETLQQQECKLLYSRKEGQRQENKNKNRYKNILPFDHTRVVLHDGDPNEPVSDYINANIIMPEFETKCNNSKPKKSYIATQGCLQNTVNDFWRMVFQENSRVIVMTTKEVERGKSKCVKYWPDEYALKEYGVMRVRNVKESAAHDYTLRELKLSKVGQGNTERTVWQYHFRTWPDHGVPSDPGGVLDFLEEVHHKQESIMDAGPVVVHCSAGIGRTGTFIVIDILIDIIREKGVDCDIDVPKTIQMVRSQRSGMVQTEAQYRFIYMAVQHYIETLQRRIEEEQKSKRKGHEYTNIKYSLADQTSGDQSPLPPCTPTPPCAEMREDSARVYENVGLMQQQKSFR

[3] = biological target: T1, Tyrosine-protein phosphatase non-receptor type 1 (Homo sapiens); details: 50 uM
[4] = biological target: T1, Tyrosine-protein phosphatase non-receptor type 1 (Homo sapiens); details: 50 uM; remark: listed apart in the source
[5] = biological target: T1, Tyrosine-protein phosphatase non-receptor type 1 (Homo sapiens); details: 2 to 50 uM
[6] = biological target: T1, Tyrosine-protein phosphatase non-receptor type 1 (Homo sapiens); details: 2 to 50 uM; remark: listed apart in the source
[7] = biological target: T1, Tyrosine-protein phosphatase non-receptor type 1 (Homo sapiens); details: 2 to 50 uM; remark: listed apart in the source
[8] = biological target: T2, Tyrosine-protein phosphatase non-receptor type 11 (Homo sapiens); details: 10 to 50 uM
[9] = biological target: T1, Tyrosine-protein phosphatase non-receptor type 1 (Homo sapiens); details: 2 to 50 uM; remark: listed apart in the source
[10] = biological target: T1, Tyrosine-protein phosphatase non-receptor type 1 (Homo sapiens); details: 2 to 50 uM; remark: listed apart in the source
[11] = biological target: T1, Tyrosine-protein phosphatase non-receptor type 1 (Homo sapiens); details: 50 uM; remark: listed apart in the source
[12] = biological target: T1, Tyrosine-protein phosphatase non-receptor type 1 (Homo sapiens); details: 50 uM; remark: listed apart in the source
[13] = biological target: T2, Tyrosine-protein phosphatase non-receptor type 11 (Homo sapiens); details: 10 to 50 uM; remark: listed apart in the source
[14] = biological target: T2, Tyrosine-protein phosphatase non-receptor type 11 (Homo sapiens); details: 10 to 50 uM; remark: listed apart in the source

SMILES | inhibition [1] | inhibition [2] | inhibition [3] | inhibition [4] | inhibition [5] | inhibition [6] | inhibition [7] | inhibition [8] | inhibition [9] | inhibition [10] | inhibition [11] | inhibition [12] | inhibition [13] | inhibition [14]
COc1ccc(-c2cc(=S)ss2)cc1 | Active |  |  |  |  |  |  |  |  |  |  |  |  | 
S=c1ccss1 | Active | inactive |  |  |  |  |  |  |  |  |  |  |  | 
Cc1c(-c2cnccn2)ssc1=S | Active |  | 70% | 50% | tde | Active | Active | Active | Active | Active | > 97% | inactive | inactive | inactive
